RGS4 pot: RGS4 potentiators or activators, primary screen, cell-based, HEK293 M3R inducible RGS4, calcium flux | carbachol calcium flux Fluo4; active compounds read low | B-score at 10 µM | 0.92% of 310,000 active | AID 463111, 2010;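 active = B-score of the integrated calcium signal more than 4 SD below the library mean, with starting fluorescence not abnormally high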;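 also: negative B-score means reduced calcium response which marks RGS4 activation or potentiation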
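Also added: carbachol at ECmax as muscarinic agonist stimulus; Assay system: HEK293 cells with stable M3R and inducible RGS4; Timing: overnight RGS4 induction, 30 min dye load 37 °C, 20 min compound RT; Measured by: Fluo4-AM (2 µM) calcium-flux fluorescence, kinetic read.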
MrgX1 agonist: agonists of human MrgX1 receptor, primary screen, HEK293 cells, Fluo-4 calcium flux | Mas-related G-protein coupled receptor member X1 (Homo sapiens), Q96LB2 | Fluo-4 calcium fluorescence, agonist mode; active compounds read high | B-score at 10 µM | 0.44% of 310,000 active | AID 588627, 2011;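 active = calcium response B-score plate-corrected fluorescence ratio at least 3 library SD, with starting fluorescence B-score inside 5 SD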
Target sequence (Q96LB2 whole entry, looked up): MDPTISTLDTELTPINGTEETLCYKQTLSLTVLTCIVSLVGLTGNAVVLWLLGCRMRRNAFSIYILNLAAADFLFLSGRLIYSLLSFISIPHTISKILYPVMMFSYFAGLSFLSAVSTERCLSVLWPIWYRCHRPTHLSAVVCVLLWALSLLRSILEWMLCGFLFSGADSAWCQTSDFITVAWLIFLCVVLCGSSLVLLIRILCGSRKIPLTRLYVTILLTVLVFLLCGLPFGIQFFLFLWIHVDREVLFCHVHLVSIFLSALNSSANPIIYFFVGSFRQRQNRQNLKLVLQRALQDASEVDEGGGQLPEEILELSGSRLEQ
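Test system: Stable human MrgX1 HEK293 cell line | Schedule: Overnight plating before 1 h dye loading | Read-out basis: Baseline-normalised fluorescence change ratio, B-scored | Detection: Kinetic calcium dye fluorescence, Fluo-4 NW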
MrgX1 antagonist: antagonists of human MrgX1 receptor, primary screen, HEK293 cells, Fluo-4 calcium flux; Mas-related G-protein coupled receptor member X1 (Homo sapiens), Q96LB2; BAM8-22 antagonism; active compounds read low; B-score at 10 µM; 1.3% of 310,000 active; AID 588676, 2011;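 active = calcium-response B-score plate-corrected more than 3 library SD below zero, starting fluorescence within 5 deviations, no agonist response on first addition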;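 also: peak minus trough fluorescence over baseline after final BAM8-22 challenge near maximal dose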
MrgX1 allo act: positive allosteric modulators of MrgX1, primary screen, HEK293 cells, Fluo-4 calcium flux; Mas-related G-protein coupled receptor member X1 (Homo sapiens), Q96LB2; FDSS; active compounds read high; B-score at 10 µM; 0.63% of 310,000 active; AID 588675, 2011;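 active = plate-corrected calcium response at least 3 library SD above typical, normal starting fluorescence, not activating the receptor alone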;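 also: compound read alongside a low EC10 to EC30 dose of BAM8-22 agonist; peak minus trough fluorescence over baseline measured at the second addition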
RGS4 block: RGS4 inhibitors, primary screen, cell-based, HEK293 M3R inducible RGS4, calcium flux; Regulator of G-protein signaling 4 (Homo sapiens), P49798; Fluo-4 calcium flux; active compounds read high; triggered by carbachol at its EC20; B-score at 10 µM; 0.45% of 310,000 active; AID 463165, 2010;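 active = B-score, a plate-corrected calcium signal, over three deviations above library mean, with baseline fluorescence within five deviations of library mean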;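 also: RGS4 expression induced by doxycycline in cells with stable M3 receptor; B-score is computed from the integrated fluorescence ratio over baseline after carbachol; higher B-score means a larger calcium signal and so more RGS4 inhibition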
RGS4 act valid: reduced carbachol calcium response, RGS4-induced M3R cells, confirmation, RGS4 activator project, cell-based, HEK293 M3R/RGS4 inducible, calcium flux, duplicate; shares compounds with RGS4 pot; carbachol calcium flux Fluo4; inhibition, % at 10 µM; 89% of 1,100 active; AID 602282, 2012;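 active = inhibition above 3 SD of the buffer control wells, cut at about 41% in these data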;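 also: signal is the integrated peak-minus-minimum Fluo4 fluorescence over baseline ratio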
RGS4 act ctr: activity in cells without induced RGS4 expression; shares compounds with RGS4 pot; HEK293 M3R non-induced RGS4, Fluo4 calcium flux; after carbachol challenge at its EC90; inhibition, % at 10 µM; 82% of 1,100 active; AID 602283;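 active = inhibition exceeding 3 SD of buffer-only control wells, cut at about 26% in these data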;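 also: percent drop in integrated peak-minus-baseline over baseline Fluo4 ratio after carbachol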
Numbers without * were called inactive; i = inactive; · = not tested or not shown. In the library only some 3.5% were active in any assay of this set; here they are far more common.

SMILES	RGS4 pot	MrgX1 agonist	MrgX1 antagonist	MrgX1 allo act	RGS4 block	RGS4 act valid	RGS4 act ctr
O=C(Cc1cccs1)N1CCCC(c2nc3c(nnn3Cc3ccc(F)cc3)c(=O)[nH]2)C1 (centres undefined)	i	i	i	i	i	·	·
CCCCNC(=O)Nc1ncn[nH]1	i	i	i	i	i	·	·
Cc1cc(N2CCCCCC2)nc2ccccc12	-10*	i	i	i	i	92*	48*
Cc1ccc(S(=O)(=O)/N=C(/c2ccccc2)N2CCOCC2)c(C)c1	i	i	i	i	i	·	·
CCOP(=O)(OCC)C(NC(=O)Nc1c(C)cc(C)cc1C)c1ccccc1 (centres undefined)	i	i	i	i	i	·	·
CN1CCN(CCC(=O)N2c3ccccc3Sc3ccc(Cl)cc32)CC1	i	i	i	i	i	·	·
CN(C)CC[C@@H](c1ccc(Cl)cc1)c1ccccn1	-13*	i	i	i	i	57*	0
O=C(NC(=S)NC1CCN(Cc2ccccc2)CC1)c1ccc(F)cc1	i	i	i	i	i	·	·
CC(=O)Nc1cccc(-n2nnc(SCC(=O)N(C)c3ccccc3)n2)c1	i	i	i	i	i	·	·
Nc1ccc(C(=O)Nc2nccs2)cc1	i	i	i	i	i	·	·
CCc1nc2ccccc2[nH]c1=O	i	i	i	i	i	·	·
Cc1ccccc1Cc1ccc(Cl)nn1	i	i	i	i	i	·	·
CCC(C)C(NC(N)=O)C(=O)Nc1ccc(OCc2ccccc2)cc1 (centres undefined)	i	i	i	i	i	·	·
Cc1scc(-c2n[nH]c(=S)n2Cc2ccccc2)c1C	-7.6*	i	i	i	i	74*	84*
OCC(O)/C=N/Nc1nc(N2CCCCC2)nc(N2CCCCC2)n1 (centres undefined)	i	i	i	i	i	·	·
Cc1cc(C)cc(NC(=O)Nc2ccc3c(c2)N(C)C(=O)CS3)c1	i	i	i	i	i	·	·
OC(C#CCCN1CCCCC1)(c1ccccc1)C1CCCCC1 (centres undefined)	-9*	i	i	i	i	92*	96*
COc1ccc(C(=O)n2cnc3ccccc32)cc1[N+](=O)[O-]	i	i	i	i	i	·	·
COc1ccc(OC)c(/C=C/c2nc3ccccc3[nH]c2=O)c1	-7.7*	i	i	i	i	60*	44*
CN1/C(=C\C(=S)NC(=O)c2cccc(Br)c2)C(C)(C)c2ccccc21	i	i	i	i	i	·	·
CC/C(C)=N\Nc1nc(-c2cc3cc(OC)ccc3oc2=O)cs1	i	i	i	i	i	·	·
CCOC(=O)C1=C(C)OC(N)=C(C#N)C1c1cc2c(cc1Br)OCO2 (centres undefined)	-8.7*	i	i	i	i	90*	65*
CCOc1ccccc1N1CCN(c2ncnc3scc(-c4ccc(OC)cc4)c23)CC1	-11*	i	i	i	i	90*	43*
COc1ccc(-n2c(COc3ccc(Cl)cc3)nnc2SCc2ccc(C#N)cc2)cc1	i	i	i	i	i	·	·
